ChEMBL document CHEMBL1144560, “Synthesis of benzofuran scaffold-based potential PTP-1B inhibitors” (Bioorg Med Chem, 2007)
Active and inactive are the calls of the source. The rule behind the calls is not given here.

Columns and labels:
[1] = target: T1, Tyrosine-protein phosphatase non-receptor type 1 (Homo sapiens) (UniProt P18031); assay: (§1) Inhibition of PTP1B at 100 uM
T1 sequence (whole entry): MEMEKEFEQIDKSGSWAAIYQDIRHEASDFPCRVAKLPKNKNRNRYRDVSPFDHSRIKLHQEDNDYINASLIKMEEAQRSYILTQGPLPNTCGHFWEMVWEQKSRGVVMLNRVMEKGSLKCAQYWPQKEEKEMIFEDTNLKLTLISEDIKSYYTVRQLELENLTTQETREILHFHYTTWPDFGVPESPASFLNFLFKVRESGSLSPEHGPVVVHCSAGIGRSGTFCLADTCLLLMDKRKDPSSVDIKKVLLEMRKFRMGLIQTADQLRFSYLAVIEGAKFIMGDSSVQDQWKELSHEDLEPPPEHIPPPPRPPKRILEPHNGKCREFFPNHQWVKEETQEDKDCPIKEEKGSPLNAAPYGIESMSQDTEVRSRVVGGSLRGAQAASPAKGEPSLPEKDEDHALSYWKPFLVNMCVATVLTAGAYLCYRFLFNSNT
Summary of the method: (§2)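 Compound at 100 µM preincubated 10 min with PTP-1B, then 10 mM pNPP in 50 mM HEPES pH 7.0 with 1 mM DTT and 2 mM EDTA for 30 min at 37 °C. Stopped with 0.1 N NaOH. p-Nitrophenolate read at 410 nm (ε 1.78×10^4 M⁻¹cm⁻¹) to give residual activity. Mean of three independent experiments.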

[2] = target: T2, Tyrosine-protein phosphatase non-receptor type 1 (Homo sapiens, UniProt P18031); assay: Inhibition of PTP1B in presence of 0.01% Triton X-100
T2 sequence (P18031 whole entry): T1 sequence (whole entry)
Summary of the method: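 0.01% Triton X-100 included during the 10-min preincubation of compound (10–100 µM) with PTP-1B. Then 10 mM pNPP in 50 mM HEPES pH 7.0, 1 mM DTT, 2 mM EDTA, 30 min at 37 °C, NaOH stop. Read at 410 nm (ε 1.78×10^4 M⁻¹cm⁻¹). IC50 and Ki derived.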

[3] = target: T2, Tyrosine-protein phosphatase non-receptor type 1; assay: Inhibition of PTP1B
Summary of the method: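 No detergent present. Compounds at 10, 25, 50, 75 and 100 µM preincubated 10 min with PTP-1B, then 10 mM pNPP in 50 mM HEPES pH 7.0, 1 mM DTT, 2 mM EDTA, 30 min at 37 °C. NaOH stop. A410 converted to p-nitrophenolate (ε 1.78×10^4 M⁻¹cm⁻¹). IC50 and Ki derived.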

[4] = target: Tyrosine-protein phosphatase non-receptor type 1 (Homo sapiens) (UniProt P18031); assay: as §1; summary of the method: as §2; remark: listed apart in the source

O=C(/C=C(\O)c1ccccc1)c1ccc2occc2c1O
inhibition [1]: 40.5%

COc1c(C(=O)/C=C(\O)c2ccccc2Cl)ccc2occc12
inhibition [1]: 27%

COc1ccc(-c2cc(=O)c3cc4ccoc4cc3o2)cc1
IC50 [2]: 68.8 µM | Ki [2]: 36 µM | IC50 [3]: 72.5 µM | Ki [3]: 30 µM | inhibition [1]: 75.6%

COc1c(C(=O)/C=C(\O)c2ccc(CO)c(CO)c2)ccc2occc12
inhibition [1]: 42.8%

COc1cc2occc2cc1C(=O)/C=C(\O)c1ccccc1
inhibition [1]: 41.5%

CC(=O)c1cc2ccoc2cc1O
inhibition [1]: 19%

COC(=O)c1ccc2oc(-c3coc4ccc(C(=O)OC)c(O)c34)cc2c1O
inhibition [1]: 55.5%

COc1cccc(-c2cc(=O)c3cc4ccoc4cc3o2)c1
Activity [1]: inactive

COc1ccc2cc(-c3coc4c(C(C)=O)c(OC)ccc34)oc2c1C(C)=O
inhibition [1]: 54.6%

COc1ccc(/C(O)=C/C(=O)c2cc3ccoc3cc2O)cc1
inhibition [1]: 40.5%

O=C(/C=C(\O)c1ccccc1)c1cc2ccoc2cc1O
inhibition [1]: 24.3%

SODIUM ORTHOVANAD
inhibition [4]: 56%

O=c1cc(-c2ccccc2)oc2c1ccc1occc12
inhibition [1]: 21%

COc1ccc(-c2cc(=O)c3ccc4occc4c3o2)cc1
inhibition [1]: 22%

COc1ccc(/C(O)=C/C(=O)c2ccc3occc3c2O)cc1
inhibition [1]: 24.3%

COc1ccc(/C(O)=C/C(=O)c2ccc3occc3c2OC)cc1
Activity [1]: inactive

O=c1cc(-c2ccc(CO)c(CO)c2)oc2cc3occc3cc12
inhibition [1]: 8.1%

COc1cccc(/C(O)=C/C(=O)c2cc3ccoc3cc2O)c1
Activity [1]: inactive

CC(=O)c1ccc2occc2c1O
inhibition [1]: 21.6%

CC(=O)c1c(O)ccc2cc(-c3coc4c(C(C)=O)c(O)ccc34)oc12
IC50 [2]: 56.3 µM | Ki [2]: 54 µM | IC50 [3]: 75 µM | Ki [3]: 64 µM | inhibition [1]: 72%

CC(=O)c1cc2oc(-c3coc4cc(C(C)=O)c(O)cc34)cc2cc1O
inhibition [1]: 36.2%

COc1ccc(/C(O)=C/C(=O)c2cc3ccoc3cc2O)cc1OC
inhibition [1]: 32.4%

CC(=O)c1cc2cc(-c3coc4cc(O)c(C(C)=O)cc34)oc2cc1O
IC50 [2]: 91.3 µM | Ki [2]: 61 µM | IC50 [3]: 80 µM | Ki [3]: 37 µM | inhibition [1]: 74.9%

O=c1cc(-c2ccccc2)oc2cc3occc3cc12
IC50 [2]: 61.3 µM | Ki [2]: 45 µM | IC50 [3]: 94 µM | Ki [3]: 57 µM | inhibition [1]: 67.5%

COc1ccc(-c2cc(=O)c3cc4ccoc4cc3o2)cc1OC
inhibition [1]: 24.3%

O=C(/C=C(\O)c1ccc(CO)c(CO)c1)c1cc2ccoc2cc1O
inhibition [1]: 56.7%

CC(=O)c1ccc2oc(-c3coc4ccc(C(C)=O)c(O)c34)cc2c1O
IC50 [2]: 58.8 µM | Ki [2]: 27.5 µM | IC50 [3]: 87 µM | Ki [3]: 35 µM | inhibition [1]: 67.4%
